Source: PubChem BioAssay
Mot1-301 SUMO – yeast Mot1-301 growth rescue at high temperature, primary screen, SUMOylation pathway inhibitor project, S. cerevisiae, ATP luminescence, 38.5C; S. cerevisiae Mot1-301 growth rescue; percent above DMSO median, 100 means doubled; growth rescue, % at 18.8 µM; 1% of 320,000 active;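 active means every valid replicate shows activation above 250% relative to neutral control wells; inactive means the rest, any valid replicate at or below 250%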;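 further: OY570 slx delta 5 strain wells were the positive control but not used for scaling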
CSC inhib – cancer stem cell viability inhibitors, primary screen, luminescence; cancer stem cell-like cells viability; inhibition, % at 7.5 µM; 1.1% of 300,000 active; in the data active means inhibition above about 75%; inconclusive means no clear call, values can overlap the other calls; tested in HMLE shEcad cells
T cruzi inh – inhibitors of intracellular T. cruzi growth, primary screen, luminescence, NIH3T3 host cells. 1.4% of 300,000 active. inhibition, % (concentration not given with the values). T. cruzi beta-gal in NIH3T3, 90 h;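 active means mean inhibition across valid replicates above about 55%, limit read from the data; inconclusive means mean below that limit but half or more replicates reach it; inactive means mean below it, under half of replicates reach it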;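 further: signal also drops with host cell toxicity which is not excluded here; 0% = plate median of DMSO wells and 100% = zero luminescence signal; higher percent means less beta-gal luminescence so fewer parasites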
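Incubation – ≥90 h infection period, 3 h prior cell attachment · System – NIH/3T3 fibroblasts plus reporter T. cruzi · Doses – compound pinned at 50 nL/well, DMSO · Read-out basis – percent inhibition of parasite-derived β-gal signal · Signal – luminescent β-galactosidase signal after 60 min lysis · Also added – 5000 T. cruzi trypomastigotes/well · Medium – Low-serum DMEM with 2% FBS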
Beta cell apopt – inhibitors of cytokine-induced beta cell apoptosis, primary screen, luminescence; AID 435005, 2010; INS-1E cytokine-induced death, ATP luminescence, 48 h; percent of positive-control rescue, neutral wells zero; protection from apoptosis, % (concentration not given with the values); 0.8% of 300,000 active;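 active means Every replicate reaches about 75%, or at least half do and their mean reaches it too, limit read from the data; inconclusive means At least half of replicates reach the limit but their mean does not; inactive means Under half of replicates reach the limit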;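 further: 0% = cytokine-treated negative control wells and 100% = positive control rescue; higher means more ATP so stronger rescue from cytokine killing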
WT yeast gro inh – growth inhibition of WT strain, primary screen, mitochondrial fusion inhibitor project, WT and mutant strains, chemical genetic. mitochondrial fusion phenotypic screen. inhibition, % at 10 µM. 2.1% of 190,000 active; in the data active means inhibition above about 58%; tested in S. cerevisiae
Efflux pump mplx – inhibitors of Candida efflux pumps in yeast, primary screen, S. cerevisiae, Nile Red, multiplex; S. cerevisiae Candida pump triplex; inhibition, % at 10 µM; 0.44% of 330,000 active; AID 485275, 2010;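 active means plate passing quality check with inhibition over a set limit, or well fluorescence over plate mean plus 4 SD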;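 further: Nile Red retained in pooled yeast measured as flow cytometry median fluorescence; 0% = buffer negative control and 100% = Enniatin B positive control; higher means more Nile Red kept so more efflux inhibition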
* marks the source's active call; other numbers are inactive results; ? = inconclusive; · = no result shown. Hits are enriched below; roughly 4.8% of the tested compounds scored in any of these assays.

SMILES	Mot1-301 SUMO	CSC inhib	T cruzi inh	Beta cell apopt	WT yeast gro inh	Efflux pump mplx
O=C(COC(=O)c1cncc(Br)c1)NCc1ccco1	413.6*	10.0	27.2	-2.0	-23.0	0.3
COC(=O)c1ccc(CN2CCCC(CCC(=O)NCc3ccc(C)o3)C2)cc1 (stereo not given)	15.8	-10.3	68.6*	-4.3	-10.8	-0.1
Clc1ccc(C2=Nn3c(nnc3-c3cc(-c4ccccc4)n[nH]3)SC2)cc1	-1.8	7.7	29.9	15.5	96.5*	0.1
O=[N+]([O-])c1c(NCCO)cc(N2CCCCC2)c2nonc12	46.3	9.9	2.7	7.3	-9.2	0.7
Cc1cn(-c2cc(C(=O)Nc3ccc(C)c(NC(=O)C(=O)c4c[nH]c5ccccc45)c3)cc(C(F)(F)F)c2)cn1	-17.9	130.7*	26.5	16.5	·	0.0
O=C(N/N=C/c1cc(Cl)ccc1O)c1cccnc1	6.7	31.2	-0.1	85.9*	·	0.0
CC1CCc2c(sc(NC(=O)CSc3ncn[nH]3)c2C#N)C1 (stereo not given)	-4.3	37.6	-1.3	-18.8	·	0.4
Cc1ccc2nc(N(CCCN(C)C)C(=O)c3ccco3)sc2c1	-3.7	-2.9	55.8*	-1.8	0.9	0.0
Cc1cccc(C(=O)NC(NCCc2ccccc2)C(Cl)(Cl)Cl)c1 (stereo not given)	14.7	24.1	6.0	2.4	58.8*	-0.1
CC(C)Oc1ccc(C(=O)Nc2cccc3cccnc23)cc1	150.0	-13.9	7.7	1.0	58.7*	0.0
CC1CC(N(C(=O)c2ccc(Cl)cc2)c2ccccc2)c2ccccc2N1C(=O)c1ccco1 (stereo not given)	-9.8	21.5	43.5	16.5	83.6*	0.2
O=C(NCc1ccco1)c1cc2sccc2n1Cc1ccccc1	-12.3	3.0	10.6	1.8	61.0*	0.3
COCCN(C(=O)COC(=O)C12CC3CC(CC(Cl)(C3)C1)C2)c1c(N)n(Cc2ccccc2)c(=O)[nH]c1=O	21.1	-18.5	-6.2	-11.4	·	0.0
CCC1Nc2ncnc(N3CCN(c4ccccc4)CC3)c2N(Cc2ccc(Br)cc2)C1=O (stereo not given)	-23.8	13.5	58.5*	0.6	·	0.1
C[C@]12CCC(O)CC1=CCC1C2CC[C@]2(C)/C(=N\NC(N)=S)CCC12 (stereo not given in full)	3.3	-19.4	65.8*	-9.5	·	0.1
O=C(CSc1cccc2cccnc12)Nc1ccc(S(=O)(=O)N2CCOCC2)cc1	-16.3	-3.3	62.6*	35.0	·	0.0
Cc1nonc1C1CCCN1Cc1nc(-c2ccccc2Cl)oc1C (stereo not given)	19.1	1.2	22.5	0.4	-9.8	0.0
COCCn1c(C)cc(C(=O)CSc2ccc(NC(C)=O)cc2)c1C	-15.7	4.4	-8.7	2.6	-12.4	-0.2
CCCCCCn1c(=O)[nH]c2c(c1=O)CCC2	12.1	-9.8	-2.7	2.9	·	-0.1
COc1ccc2[nH]cc(CCNC(=O)c3ccc4ccccc4n3)c2c1	-3.9	-4.8	-6.9	16.2	·	0.1
CNCCCOc1cccc(OC(C)C)c1	-4.9	1.0	22.7	-7.0	-8.6	-0.1
CCOc1cc(S(=O)(=O)n2ccnc2)ccc1Cl	8.0	-9.5	-9.1	-1.3	0.0	0.2
COc1cc(CC(=O)OCc2ccccc2F)cc(OC)c1OC	167.8	-17.6	-9.9	-7.4	·	-0.1
COc1ccccc1N(CC(=O)Nc1ccccc1C(=O)N1CCOCC1)S(C)(=O)=O	-7.0	-11.4	1.4	-0.4	·	0.0
Cc1ccc2nc(/C(C#N)=C/c3ccc(-c4ccccc4C(=O)O)o3)[nH]c2c1	-10.6	-7.5	10.5	-9.8	·	0.2
SMILES	Mot1-301 SUMO	CSC inhib	T cruzi inh	Beta cell apopt	WT yeast gro inh	Efflux pump mplx
CCN1C(=O)/C(=C\c2cccc(OC(=O)c3ccco3)c2)SC1=S	321.2*	·	-3.6	-6.6	·	0.0
CC12CC3(C)CC(C)(C1)CC(C(=O)NC(=S)NC(C)(C)C)(C2)C3	24.0	·	-8.8	-5.4	70.2*	0.2
Cc1cccc(NC(=S)c2nc3ccccc3s2)c1	16.9	26.4	-14.8	1.6	66.9*	0.0
COc1cccc2c1OCC(CN1CCN(CCC(C)C)C(CCO)C1)=C2 (stereo not given)	1.4	·	17.5	·	3.8	-0.1
CC1CN(C(=O)Nc2cccc(Cl)c2)C2(CCCCCC2)O1 (stereo not given)	4.5	4.1	-7.4	0.4	19.3	-0.3
OC(COC(c1ccc(F)cc1)c1ccc(F)cc1)CN1CCc2ccccc2C1 (stereo not given)	6.6	30.5	16.3	102.1*	41.6	-0.1
Clc1ccc(COc2ccccc2CNCc2cccnc2)cc1	47.3	1.4	?	-4.4	9.2	0.1
CS(=O)(=O)N1CCN(C(=O)CCC2CCCC2)CC1	332.4*	1.0	-6.0	3.2	-3.4	0.1
Cn1c(=O)c2c(SCc3ccccn3)nc(CC(C)(C)C)nc2n(C)c1=O	-13.8	-1.9	20.3	18.0	27.9	0.2
Cc1cccc(NC(=S)N(C)Cc2cn(C)c3ccccc23)c1	1.2	-11.7	-15.3	-0.7	72.0*	0.1
COc1cc(C(=O)NCCC(=O)N2CCC3(CC2)NCCc2[nH]cnc23)cc(OC)c1OC	5.5	-7.9	-1.5	-2.8	·	0.0
CCN(CC)CCNc1cc(C)c(C#N)c2nc3ccccc3n12	24.4	-8.7	56.7*	5.2	·	0.2
O=C(CSC(=S)N1CCCC1)N1CCN(S(=O)(=O)c2cccc([N+](=O)[O-])c2)CC1	8.3	-4.9	19.4	-0.5	·	-4.2
CCSc1nnc(NC(=O)c2nc(S(=O)(=O)Cc3ccc(F)cc3)ncc2Cl)s1	-17.6	102.8*	-11.3	-29.5	·	-0.1
CC(=O)NC(c1cc(Cl)c2cccnc2c1O)C1CC1 (stereo not given)	-14.3	110.3*	·	86.5*	·	-0.1
COC(=O)CCC(=O)OC1(C)C(=O)C=C2C=C(C3CC3)N(Cc3ccc(OC)cc3)C=C2C1=O (stereo not given)	3.8	-23.4	5.6	-4.1	·	-0.1
COc1ccc(Cl)cc1NC(=S)NCCC(c1ccccc1)c1ccccc1	-11.1	44.8	56.2*	-1.6	46.2	-0.1
O=c1c2ccccc2c(-c2ccc(O)cc2)nn1-c1cccc(C(F)(F)F)c1	3.5	67.3	21.6	6.1	83.0*	-0.3
c1cncc(-c2nnc(-c3cccnc3)nn2)c1	-9.2	9.6	-1.9	108.2*	13.6	0.2
CN(C)S(=O)(=O)c1cccc(NC(=O)c2cnccn2)c1	-3.2	20.1	-15.9	-0.8	-24.1	0.0
